# Source: ChEMBL document CHEMBL4828761, “Development and crystallography-aided SAR studies of multifunctional BuChE inhibitors and 5-HT6R antagonists with β-amyloid anti-aggregation properties” (Eur J Med Chem, 2021)
# Activity calls are given as the source filed them. The calls are words filed in the database; no cut-off is given here.
# Experiments:
# [1] = molecular target: Cholinesterase (Equus caballus) (UniProt P81908); assay: Reversible inhibition of equine serum BuChE using BTC as substrate at 10XIC50 preincubated with 100-fold diluted enzyme for 120 mins followed by substrate addition and measured after 5 mins by 100-fold dilution assay; assay type: cell-free; conditions: time 125.0 min
# Procedure, shortened: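 Equine BuChE preincubated with inhibitor at 100-fold the final enzyme concentration for 30, 60 or 120 min at 25 °C. Then diluted 100-fold into 0.1 M phosphate pH 8 with DTNB. BTC (0.00375 M) added; A412 read after 5 min. Activity recovery compared with enzyme/vehicle blanks; two independent experiments, each in quadruplicate.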
# Cholinesterase [2] = molecular target: T1, Cholinesterase (Homo sapiens, UniProt P06276); assay: Inhibition of BuChE in human plasma using BTC as substrate at 10 uM preincubated with enzyme for 5 mins followed by substrate addition for 5 mins by Ellman's method relative to control; assay type: cell-free; conditions: time 10.0 min
# Procedure, shortened: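 Human plasma BuChE at 0.384 U/mL final, with DTNB in 0.1 M phosphate buffer pH 8.0. Compound at 10 µM screened, preincubated 5 min at 36 °C.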
# [3] = molecular target: 5-hydroxytryptamine receptor 6 (Homo sapiens, UniProt P50406); assay: Displacement of [3H]LSD from human 5HT6 receptor expressed in CHO-K1 membrane incubated for 60 mins by solid scintillation counting analysis; assay type: cell membranes
# Cholinesterase [4] = molecular target: Cholinesterase (Equus caballus, UniProt P81908); assay: Inhibition of equine serum BuChE using BTC as substrate preincubated with enzyme for 5 mins followed by substrate addition for 5 mins by Ellman's method; assay type: cell-free
# [5] = molecular target: Amyloid-beta precursor protein (Homo sapiens) (UniProt P05067); assay: Inhibition of amyloid beta (1 to 42) (unknown origin) self aggregation at 10 uM incubated for 24 to 48 hrs by Thioflavin-T based fluorometric assay; conditions: time lower […], time upper 48.0 hrs
# Cholinesterase [6] = molecular target: T1, Cholinesterase; assay: Inhibition of BuChE in human plasma using BTC as substrate preincubated with enzyme for 5 mins followed by substrate addition for 5 mins by Ellman's method; assay type: cell-free
# Procedure, shortened: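 Human plasma BuChE at 0.384 U/mL final, with DTNB in 0.1 M phosphate pH 8.0. […] BTC solution (0.00375 M) added; A412 after 5 min. Run in triplicate; IC50 from nonlinear regression of residual activity versus concentration.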
# [7] = molecular target: Amyloid-beta precursor protein (Homo sapiens) (UniProt P05067); assay: Inhibition of self-induced aggregation of amyloid beta (1 to 42) (unknown origin) expressed in Escherichia coli BL21(DE3) at 10 uM incubated for 60 mins by fluorescence based analysis
# [8] = MRT in CD-1 mouse plasma at 30 mg/kg, po measured for 480 mins by LC-ESI-MS/MS analysis; assay type: ADME, organism-based
# Procedure, shortened: (§1)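 Adult male CD-1 mice (20–25 g), dosed in saline i.v. 3 mg/kg or intragastrically 30 mg/kg; 6 animals per time point. Under i.p. ketamine/xylazine anaesthesia, blood collected after decapitation into heparinized tubes, plasma separated; brain homogenized in pH 7.4 phosphate buffer (1:2.5). Acetonitrile precipitation with internal standard, LC/ESI-MS/MS on C18 with formic acid eluents; non-compartmental parameters.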
# [9] = Metabolic stability in mouse liver microsomes assessed as parent compound remaining at 50 microM preincubated for 5 mins followed by incubation with NADPH regenerating system for 120 mins by UPLC-MS analysis; assay type: ADME, Microsome; conditions: time 125 min, read-out: Stability
# Procedure, shortened: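 Mouse liver microsomes 1 mg/mL in 0.1 M Tris-HCl pH 7.4 with 50 μM compound, preincubated 5 min at 37 °C, then started with NADPH regeneration system; stopped after 120 min at 37 °C with cold methanol, centrifuged, supernatant analysed by UPLC-MS for remaining parent and metabolites. Verapamil served as reference.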
# [10] = Half life in CD-1 mouse plasma at 30 mg/kg, po measured for 480 mins by LC-ESI-MS/MS analysis; assay type: ADME, organism-based; procedure, shortened: as §1
# [11] = Cytotoxicity against human HepG2 cells assessed as non-toxic concentration incubated for 72 hrs by MTS assay; assay type: cell-based; conditions: read-out: MNCC
# Procedure, shortened: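 HepG2 cells grown in MEM with 2 mM glutamine, 1% NEAA, 10% FBS at 37 °C, 5% CO2. Compounds tested in quadruplicate at 0.1, 1, 10 and 100 μM for 72 h; viability read by MTS (CellTiter 96 AQueous) assay. Doxorubicin 1 μM and CCCP 10 μM served as positive controls.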
# [12] = AUC (0 to t) in CD-1 mouse brain at 3 mg/kg, iv measured for 480 mins by LC-ESI-MS/MS analysis; assay type: ADME, organism-based; conditions: in vivo, 8 h; procedure, shortened: as §1
# [13] = MRT in CD-1 mouse brain at 3 mg/kg, iv measured for 480 mins by LC-ESI-MS/MS analysis; assay type: ADME, organism-based; procedure, shortened: as §1
# [14] = Half life in CD-1 mouse brain at 30 mg/kg, po measured for 480 mins by LC-ESI-MS/MS analysis; assay type: ADME, organism-based; procedure, shortened: as §1
# [15] = Half life in CD-1 mouse plasma at 3 mg/kg, iv measured for 480 mins by LC-ESI-MS/MS analysis; assay type: ADME, organism-based; procedure, shortened: as §1
# [16] = Initial plasma concentration in CD-1 mouse at 3 mg/kg, iv by LC-ESI-MS/MS analysis; assay type: ADME, organism-based; procedure, shortened: as §1
# [17] = Tmax in CD-1 mouse plasma at 30 mg/kg, po measured for 480 mins by LC-ESI-MS/MS analysis; assay type: ADME, organism-based; procedure, shortened: as §1
# [18] = Apparent oral clearance in CD-1 mouse at 30 mg/kg measured for 480 mins by LC-ESI-MS/MS analysis; assay type: ADME, organism-based; conditions: in vivo; procedure, shortened: as §1
# [19] = Ratio of drug level in brain to plasma in CD-1 mouse at 3 mg/kg, iv by LC-ESI-MS/MS analysis; assay type: ADME, organism-based; conditions: read-out: BPR; procedure, shortened: as §1
# [20] = MRT in CD-1 mouse brain at 30 mg/kg, po measured for 480 mins by LC-ESI-MS/MS analysis; assay type: ADME, organism-based; procedure, shortened: as §1
# [21] = MRT in CD-1 mouse plasma at 3 mg/kg, iv measured for 480 mins by LC-ESI-MS/MS analysis; assay type: ADME, organism-based; conditions: in vivo, 8 h; procedure, shortened: as §1
# [22] = AUC (0 to t) in CD-1 mouse plasma at 30 mg/kg, po measured for 480 mins by LC-ESI-MS/MS analysis; assay type: ADME, organism-based; set-up: time 480 min, dose 30 mg/kg; procedure, shortened: as §1
# [23] = Initial drug concentration in CD-1 mouse brain at 3 mg/kg, iv by LC-ESI-MS/MS analysis; assay type: ADME, organism-based; procedure, shortened: as §1
# [24] = Ratio of drug level in brain to plasma in CD-1 mouse at 30 mg/kg, po by LC-ESI-MS/MS analysis; assay type: ADME, organism-based; conditions: read-out: BPR; procedure, shortened: as §1
# [25] = Cmax in CD-1 mouse brain at 30 mg/kg, po measured for 480 mins by LC-ESI-MS/MS analysis; assay type: ADME, organism-based; set-up: route oral, dose 30 mg/kg, time 480 min; procedure, shortened: as §1
# [26] = AUC (0 to t) in CD-1 mouse brain at 30 mg/kg, po measured for 480 mins by LC-ESI-MS/MS analysis; assay type: ADME, organism-based; conditions: in vivo, 8 h; procedure, shortened: as §1
# [27] = Cmax in CD-1 mouse plasma at 30 mg/kg, po measured for 480 mins by LC-ESI-MS/MS analysis; assay type: ADME, organism-based; set-up: route oral, dose 30 mg/kg, time 480 min; procedure, shortened: as §1
# [28] = Half life in CD-1 mouse brain at 3 mg/kg, iv measured for 480 mins by LC-ESI-MS/MS analysis; assay type: ADME, organism-based; procedure, shortened: as §1
# [29] = Apparent oral volume of distribution at steady state in CD-1 mouse at 30 mg/kg measured for 480 mins by LC-ESI-MS/MS analysis; assay type: ADME, organism-based; conditions: in vivo; procedure, shortened: as §1
# [30] = Tmax in CD-1 mouse brain at 30 mg/kg, po measured for 480 mins by LC-ESI-MS/MS analysis; assay type: ADME, organism-based; procedure, shortened: as §1
# [31] = AUC (0 to t) in CD-1 mouse plasma at 3 mg/kg, iv measured for 480 mins by LC-ESI-MS/MS analysis; assay type: ADME, organism-based; set-up: dose 3 mg/kg, time 480 min; procedure, shortened: as §1
# [32] = Oral bioavailability in CD-1 mouse at 30 mg/kg measured for 480 mins by LC-ESI-MS/MS analysis; assay type: ADME, organism-based; conditions: in vivo; procedure, shortened: as §1
# T1 sequence (P06276 whole entry): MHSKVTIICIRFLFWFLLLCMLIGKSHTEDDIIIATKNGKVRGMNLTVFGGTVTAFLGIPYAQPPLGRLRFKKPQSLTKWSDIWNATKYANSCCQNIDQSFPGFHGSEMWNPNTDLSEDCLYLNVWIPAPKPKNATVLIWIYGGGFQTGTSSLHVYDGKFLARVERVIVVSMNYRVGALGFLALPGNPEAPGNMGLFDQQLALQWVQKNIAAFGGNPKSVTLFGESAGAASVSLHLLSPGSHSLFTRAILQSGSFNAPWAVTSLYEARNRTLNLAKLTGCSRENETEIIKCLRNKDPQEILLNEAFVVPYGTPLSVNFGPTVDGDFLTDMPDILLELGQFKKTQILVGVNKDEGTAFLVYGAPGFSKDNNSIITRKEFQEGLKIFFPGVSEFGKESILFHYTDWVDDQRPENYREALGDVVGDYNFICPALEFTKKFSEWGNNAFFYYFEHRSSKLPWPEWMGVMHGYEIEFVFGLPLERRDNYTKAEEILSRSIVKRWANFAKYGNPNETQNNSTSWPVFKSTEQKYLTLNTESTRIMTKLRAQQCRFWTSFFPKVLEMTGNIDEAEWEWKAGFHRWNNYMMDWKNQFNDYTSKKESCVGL
# Chain of Cholinesterase (Equus caballus, UniProt P81908) (P81908 whole entry): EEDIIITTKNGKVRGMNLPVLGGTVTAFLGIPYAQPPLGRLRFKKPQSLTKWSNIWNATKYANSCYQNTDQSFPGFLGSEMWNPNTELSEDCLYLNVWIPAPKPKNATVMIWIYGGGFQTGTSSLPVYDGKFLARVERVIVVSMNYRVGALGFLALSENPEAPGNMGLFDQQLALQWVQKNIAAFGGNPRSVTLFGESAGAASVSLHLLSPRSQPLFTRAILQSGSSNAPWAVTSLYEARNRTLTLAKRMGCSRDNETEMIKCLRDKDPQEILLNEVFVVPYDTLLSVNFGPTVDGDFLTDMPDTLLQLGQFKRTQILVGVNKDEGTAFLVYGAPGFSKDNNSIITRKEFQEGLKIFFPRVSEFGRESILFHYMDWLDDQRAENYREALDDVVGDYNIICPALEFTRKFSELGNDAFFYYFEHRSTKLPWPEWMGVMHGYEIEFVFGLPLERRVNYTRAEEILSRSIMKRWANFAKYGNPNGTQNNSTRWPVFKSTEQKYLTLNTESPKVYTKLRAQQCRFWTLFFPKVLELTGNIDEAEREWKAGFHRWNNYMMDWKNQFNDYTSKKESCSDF
# Chain of Amyloid-beta precursor protein (Homo sapiens) (P05067 whole entry): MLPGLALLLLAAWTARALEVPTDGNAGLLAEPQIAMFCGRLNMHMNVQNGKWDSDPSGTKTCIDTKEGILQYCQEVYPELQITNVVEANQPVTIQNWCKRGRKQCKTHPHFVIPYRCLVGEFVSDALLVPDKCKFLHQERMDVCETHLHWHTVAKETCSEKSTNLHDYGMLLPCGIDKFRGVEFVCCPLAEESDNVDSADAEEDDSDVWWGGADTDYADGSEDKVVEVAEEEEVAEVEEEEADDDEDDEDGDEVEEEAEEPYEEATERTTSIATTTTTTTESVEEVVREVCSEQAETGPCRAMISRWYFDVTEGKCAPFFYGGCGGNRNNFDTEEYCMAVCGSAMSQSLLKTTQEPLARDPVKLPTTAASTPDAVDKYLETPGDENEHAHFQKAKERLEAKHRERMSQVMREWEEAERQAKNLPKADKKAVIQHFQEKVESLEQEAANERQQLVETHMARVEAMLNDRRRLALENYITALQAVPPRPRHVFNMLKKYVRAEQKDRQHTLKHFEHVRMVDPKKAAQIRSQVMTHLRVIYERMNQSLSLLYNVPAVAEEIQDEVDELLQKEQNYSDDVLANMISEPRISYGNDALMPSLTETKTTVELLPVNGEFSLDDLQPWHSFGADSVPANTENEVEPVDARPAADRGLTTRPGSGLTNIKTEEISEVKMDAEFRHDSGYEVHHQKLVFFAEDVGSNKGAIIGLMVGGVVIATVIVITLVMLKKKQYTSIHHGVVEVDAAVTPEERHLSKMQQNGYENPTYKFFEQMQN
# Chain of Cholinesterase (Equus caballus) (P81908 whole entry): as the sequence (P81908 whole entry) above
# Chain of 5-hydroxytryptamine receptor 6 (P50406 whole entry): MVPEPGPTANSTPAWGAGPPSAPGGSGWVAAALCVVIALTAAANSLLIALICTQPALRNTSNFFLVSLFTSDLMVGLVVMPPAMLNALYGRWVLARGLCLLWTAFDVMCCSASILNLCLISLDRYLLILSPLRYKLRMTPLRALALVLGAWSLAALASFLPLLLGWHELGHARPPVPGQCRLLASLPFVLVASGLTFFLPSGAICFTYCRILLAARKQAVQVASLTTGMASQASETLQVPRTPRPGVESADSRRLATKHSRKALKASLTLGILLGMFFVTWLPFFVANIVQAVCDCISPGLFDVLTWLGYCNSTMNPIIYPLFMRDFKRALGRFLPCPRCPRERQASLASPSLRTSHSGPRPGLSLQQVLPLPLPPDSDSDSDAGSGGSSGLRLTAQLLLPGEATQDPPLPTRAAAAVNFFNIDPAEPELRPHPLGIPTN
smiles,measurement,setting,value
CC(C)(C)OC(=O)N1CCCC(CNCCOc2cccc3c2CCN3Cc2ccccc2)C1 (stereo not given),inhibition,[1],Active
same,inhibition,Cholinesterase [2],> 50%
same,Ki,[3],1080 nM
same,IC50,Cholinesterase [4],25.7 nM
same,inhibition,[5],79.7%
same,IC50,Cholinesterase [6],175 nM
O=S(=O)(c1ccccc1)n1ccc2c(N3CCN(CCCCCCNc4c5c(nc6ccccc46)CCCC5)CC3)cccc21,inhibition,[7],30%
CC(C)(C)OC(=O)N1CCCC(CNCCOc2cccc3c2ccn3Cc2ccccc2)C1 (stereo not given),inhibition,[1],Active
same,inhibition,Cholinesterase [2],> 50%
same,Ki,[3],369 nM
same,IC50,Cholinesterase [4],11 nM
same,inhibition,[5],79.4%
same,IC50,Cholinesterase [6],115 nM
O=S(=O)(c1ccccc1)n1ccc2c(OCCNCC3CCCCC3)cccc21,MRT,[8],3.24 h
same,"remaining at 2 h, 50 µM",[9],59%
same,half-life,[10],4.97 h
same,MNTC at 72 h,[11],≤ 1000 nM
same,AUCt,[12],125194 ng·min/g
same,MRT,[13],2.83 h
same,half-life,[14],3 h
same,half-life,[15],5.53 h
same,C0,[16],176 ng/mL
same,Tmax,[17],1 h
same,CL/F,[18],189 mL/min/kg
same,Kp,[19],3.33
same,MRT,[20],3.24 h
same,MRT,[21],3.18 h
same,AUC(0-t) at 8 h,[22],1800 ng·h/mL
same,C0,[23],404 ng/mL
same,Kp,[24],6.79
same,Cmax,[25],2800 ng/mL
same,IC50,Cholinesterase [4],89.9 nM
same,AUCt,[26],734469 ng·min/g
same,Cmax,[27],532 ng/mL
same,half-life,[28],2.97 h
same,Vd/F,[29],81.4 L/kg
same,Tmax,[30],1 h
same,IC50,Cholinesterase [6],551 nM
same,AUC(0-t) at 8 h,[31],627 ng·h/mL
same,bioavailability,[32],28.7%
